Data from ChEMBL document CHEMBL3112500, “Synthesis and biological evaluation of allylated and prenylated mono-carbonyl analogs of curcumin as anti-inflammatory agents” (Eur J Med Chem, 2014).
Calls of active or inactive are those of the source. The rule behind the calls is not given here.

How the values were obtained:
[1] = Cytotoxicity against human HL-7702 cells at 10 uM after 24 hrs by MTT assay; type: cell-based; details: l02, 24 h
In short: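 HL-7702 cells, 5000 per well, in 1640 medium with 5% heat-inactivated serum, 37 °C, 5% CO₂. Compounds in DMSO, diluted in medium to final 10 µM, applied for 24 h. MTT (5 mg/ml in 0.9% NaCl) added for 3 h, then cells dissolved in DMSO and absorbance read at 570 nm.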

RAW264.7 [2] = experiment: Antiinflammatory activity in mouse RAW264.7 cells assessed as inhibition of LPS-induced IL-6 release pretreated at 10 uM for 2 hrs prior LPS challenge measured after 22 hrs post challenge by ELISA; type: functional
In short: (§1)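 RAW 264.7 cells plated at 4.0 × 10⁵ per plate overnight (37 °C, 5% CO₂). Pretreated 2 h, then stimulated with LPS 0.5 µg/ml (in PBS) for 22 h. Medium TNF-α and IL-6 measured by ELISA, normalized to total cell protein (Bio-Rad assay) and expressed as percent of LPS control. Mean ± SE, 3–5 independent experiments.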

RAW264.7 [3] = experiment: Antiinflammatory activity in mouse RAW264.7 cells assessed as inhibition of LPS-induced IL-6 release pretreated for 2 hrs prior LPS challenge measured after 22 hrs post challenge by ELISA; type: functional, cell-based
In short: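 Dose series in RAW 264.7 cells: pretreatment at 1.1, 3.3 and 10 µM for 2 h, then LPS 0.5 µg/ml for 22 h. Medium IL-6 determined by ELISA and normalized to total protein.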

RAW264.7 [4] = experiment: Antiinflammatory activity in mouse RAW264.7 cells assessed as inhibition of LPS-induced TNF-alpha gene expression pretreated at 10 uM for 2 hrs prior LPS challenge measured after 6 hrs post challenge by RT-qPCR analysis; type: functional, cell-based
In short: (§2)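 RAW 264.7 cells in DMEM with 10% FBS, plated at 4.0 × 10⁵ per plate overnight at 37 °C, 5% CO₂. Pretreatment 2 h, then LPS 0.5 µg/ml for 6 h. IL-6, TNF-α and IL-1β mRNA quantified by RT-qPCR, normalized to β-actin mRNA and expressed as ratio to DMSO. Mean ± SD of 3–5 independent experiments.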

RAW264.7 [5] = experiment: Antiinflammatory activity in mouse RAW264.7 cells assessed as inhibition of LPS-induced IL-6 gene expression pretreated at 10 uM for 2 hrs prior LPS challenge measured after 6 hrs post challenge by RT-qPCR analysis; type: functional, cell-based; in short: as §2
RAW264.7 [6] = experiment: Antiinflammatory activity in mouse RAW264.7 cells assessed as inhibition of LPS-induced IL-1beta gene expression pretreated at 10 uM for 2 hrs prior LPS challenge measured after 6 hrs post challenge by RT-qPCR analysis; type: functional, cell-based; in short: as §2
RAW264.7 [7] = experiment: Antiinflammatory activity in mouse RAW264.7 cells assessed as inhibition of LPS-induced TNFalpha release pretreated at 10 uM for 2 hrs prior LPS challenge measured after 22 hrs post challenge by ELISA; type: functional; in short: as §1
[8] = Chemical stability of the compound in phosphate buffer at pH 7.4 at 20 uM up to 25 mins by UV-visible absorption spectrum assay; type: physicochemical; details: pH 7.4, 25 min
[9] = system: Peritoneal macrophage cell; experiment: Antiinflammatory activity in mouse peritoneal macrophages assessed as inhibition of LPS-induced TNFalpha protein expression pretreated for 2 hrs prior LPS challenge measured after 22 hrs post challenge by ELISA; type: functional, cell-based
In short: (§3)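 Peritoneal macrophages from ICR mice elicited by i.p. thioglycollate, collected by lavage with PBS containing 30 mM EDTA, in RPMI-1640, nonadherent cells washed off at 3 h. Plated at 4.0 × 10⁵ per 35 mm plate. Pretreatment 2 h, then LPS 0.5 µg/ml for 22 h. IL-6 and TNF-α in medium measured by ELISA, normalized to total protein. 3 independent experiments.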

Mus musculus = experiment: Antiinflammatory activity in C57BL/6 mouse sepsis model assessed as increase in survival rate at 10 mg/kg, iv administered 15 mins prior LPS-challenge measured after 7 days; type: functional
In short: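 Male C57BL/6 mice (18–22 g) were dosed i.v. 15 min before i.p. LPS at 20 mg/kg. Drug solution was 2 mg/ml in macrogol 15 hydroxystearate (5–10%), with or without medium-chain triglycerides (0.5–2%). Controls received vehicle (10% solubilizer, 2% MCT). Survival was recorded every 12 h for 7 days; n = 9 per group.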

[10] = system: Peritoneal macrophage cell; experiment: Antiinflammatory activity in mouse peritoneal macrophages assessed as inhibition of LPS-induced IL6 protein expression pretreated for 2 hrs prior LPS challenge measured after 22 hrs post challenge by ELISA; type: functional, cell-based; in short: as §3
[11] = Chemical stability of the compound in phosphate buffer at pH 7.4 assessed as compound degradation at 20 uM up to 25 mins by UV-visible absorption spectrum assay; type: physicochemical; details: read-out: Drug degradation

Row | Compound | Activity [1] | inhibition at 10 µM (RAW264.7 [2]) [%] | also measured
1 | CC(C)=CCOc1ccc(/C=C2\CC/C(=C\c3ccc(OCC=C(C)C)cc3O)C2=O)c(O)c1 | Non-toxic | 20 | –
2 | C=CCc1cc(/C=C/C(=O)/C=C/c2ccc(OC)c(OC)c2)ccc1O | Non-toxic | 20 | inhibition (RAW264.7 [3]): Dose-dependent effect; inhibition (RAW264.7 [4]): Active; inhibition (RAW264.7 [5]): Active; inhibition (RAW264.7 [6]): Active
3 | C=CCc1cc(/C=C/C(=O)/C=C/c2cc(F)ccc2Br)ccc1OC | Non-toxic | 20 | inhibition (RAW264.7 [7]): Active; inhibition (RAW264.7 [3]): Dose-dependent effect; Stability [8]: Stable; inhibition (RAW264.7 [4]): Active; inhibition (RAW264.7 [5]): Active; inhibition (RAW264.7 [6]): Active
4 | COc1cc(/C=C2\CC/C(=C\c3ccc(OCC=C(C)C)c(OC)c3)C2=O)ccc1OCC=C(C)C | Non-toxic | 20 | –
5 | C=CCc1cc(/C=C/C(=O)/C=C/c2cc(OC)c(OC)cc2OC)ccc1OC | Non-toxic | 20 | inhibition (RAW264.7 [7]): Active; inhibition (RAW264.7 [3]): Dose-dependent effect; inhibition (RAW264.7 [4]): Active; inhibition (RAW264.7 [5]): Active; inhibition (RAW264.7 [6]): Active
6 | COc1cc(/C=C/C(=O)/C=C/c2ccc(OCC=C(C)C)c(OC)c2)ccc1OCC=C(C)C | Non-toxic | 20 | –
7 | C=CCc1cc(/C=C/C(=O)/C=C/c2cc(F)ccc2OC)ccc1OC | Non-toxic | 20 | –
8 | C=CCc1cc(/C=C/C(=O)/C=C/c2cccc(Cl)c2Cl)ccc1OC | Non-toxic | 20 | –
9 | C=CCc1cc(/C=C/C(=O)/C=C/c2ccc(OC)c(OC)c2)ccc1OC | Non-toxic | 20 | –
10 | C=CCc1cc(/C=C/C(=O)/C=C/c2ccccc2Cl)ccc1OC | Non-toxic | 20 | –
11 | C=CCc1cc(/C=C/C(=O)/C=C/c2ccc([N+](=O)[O-])cc2)ccc1O | Non-toxic | 20 | –
12 | C=CCOc1ccc(/C=C/C(=O)/C=C/c2ccc(OC)c(CC=C)c2)cc1 | Non-toxic | 20 | –
13 | C=CCc1cc(/C=C/C(=O)/C=C/c2ccc(Br)cc2)ccc1OC | Non-toxic | 20 | –
14 | C=CCOc1ccc(/C=C/C(=O)/C=C/c2ccc(OCC=C)cc2)cc1 | Non-toxic | – | –
15 | COc1ccc(/C=C/C(=O)/C=C/c2ccc(OCC=C(C)C)cc2)cc1OC | Non-toxic | 20 | –
16 | CC(C)=CCOc1ccc(/C=C/C(=O)/C=C/c2ccc(OCC=C(C)C)cc2)cc1 | Non-toxic | – | –
17 | C=CCc1cc(/C=C/C(=O)/C=C/c2cc(Br)ccc2Br)ccc1OC | Non-toxic | 91.1 | inhibition at 10 µM (RAW264.7 [7]): 67.5%; inhibition (RAW264.7 [3]): Dose-dependent effect; Stability [8]: Stable; inhibition (RAW264.7 [4]): Active; inhibition (RAW264.7 [5]): Active; inhibition [9]: Dose-dependent effect; survival at 10 mg/kg (Mus musculus): 45%; inhibition (RAW264.7 [6]): Active; inhibition [10]: Dose-dependent effect

Row | Compound | Activity [1] | inhibition at 10 µM (RAW264.7 [2]) [%] | also measured
18 | C=CCc1cc(/C=C2\CC/C(=C\c3ccc(O)c(CC=C)c3)C2=O)ccc1O | Non-toxic | 20 | –
19 | C=CCc1cc(/C=C/C(=O)/C=C/c2ccc(N3CCOCC3)cc2)ccc1OC | Non-toxic | 20 | inhibition (RAW264.7 [3]): Dose-dependent effect; inhibition (RAW264.7 [4]): Active; inhibition (RAW264.7 [5]): Active; inhibition (RAW264.7 [6]): Active
20 | C=CCc1cc(/C=C/C(=O)/C=C/c2ccc(OC(C)(C)C)cc2)ccc1OC | Non-toxic | 20 | –
21 | C=CCc1cc(/C=C/C(=O)/C=C/c2ccc3ccccc3c2)ccc1OC | Non-toxic | 20 | –
22 | COc1cc(/C=C/C(=O)CC(=O)/C=C/c2ccc(O)c(OC)c2)ccc1O [CURCUMIN] | Non-toxic | 20 | inhibition (RAW264.7 [4]): Active; inhibition (RAW264.7 [5]): Active; degraded at 25 min, 20 µM [11]: > 45%; inhibition (RAW264.7 [6]): Active
23 | C=CCOc1ccc(/C=C/C(=O)/C=C/c2ccc(OC)c(OC)c2)cc1 | Non-toxic | – | –
24 | C=CCc1cc(/C=C/C(=O)/C=C/c2ccc(N3CCCCC3)cc2)ccc1OC | Non-toxic | 20 | –
25 | C=CCc1cc(/C=C/C(=O)/C=C/c2ccccc2C(F)(F)F)ccc1OC | Non-toxic | – | –
26 | C=CCc1cc(/C=C/C(=O)/C=C/c2ccc(C(F)(F)F)cc2)ccc1OC | Non-toxic | 20 | –
27 | C=CCc1cc(/C=C/C(=O)/C=C/c2ccc(O)c(CC=C)c2)ccc1O | Non-toxic | 96.4 | inhibition (RAW264.7 [7]): Active; inhibition (RAW264.7 [3]): Dose-dependent effect; Stability [8]: Stable; inhibition (RAW264.7 [4]): Active; inhibition (RAW264.7 [5]): Active; inhibition (RAW264.7 [6]): Active
28 | CC(C)=CCOc1ccc(/C=C2\CCC/C(=C\c3ccc(OCC=C(C)C)cc3)C2=O)cc1 | Non-toxic | 20 | –
29 | C=CCc1cc(/C=C2\CC/C(=C\c3ccc(OC4CCCCO4)c(CC=C)c3)C2=O)ccc1OC1CCCCO1 (stereo not given) | Non-toxic | – | –
30 | C=CCc1cc(/C=C/C(=O)/C=C/c2ccc(N(C)C)cc2)ccc1OC | Non-toxic | 20 | –
31 | C=CCc1cc(/C=C/C(=O)/C=C/c2cc(F)ccc2F)ccc1OC | Non-toxic | – | –
32 | C=CCc1cc(/C=C/C(=O)/C=C/c2cccc(Br)c2)ccc1OC | Non-toxic | 20 | –
33 | C=CCc1cc(/C=C/C(=O)/C=C/c2c(F)cccc2Br)ccc1OC | Non-toxic | 20 | –
34 | C=CCOc1ccc(/C=C/C(=O)/C=C/c2ccc(F)cc2)c(O)c1 | Non-toxic | 20 | –
